In ChEMBL document CHEMBL1156778, “Synthesis and structure-activity studies of biphenyl analogues of the tuberculosis drug (6S)-2-nitro-6-{[4-(trifluoromethoxy)benzyl]oxy}-6,7-dihydro-5H-imidazo[2,1-b][1,3]oxazine (PA-824)” (J Med Chem, 2010):
Values after ≈ are worked out from the molar mass of the structure shown.

Experiments:
[1] = tested on: Mycobacterium tuberculosis; experiment: Antitubercular activity against Mycobacterium tuberculosis H37Rv infected in BALB/c mouse measured per mouse at 100 mg/kg, po daily for 5 days a week for 3 weeks; type: functional
[2] = tested on: Mycobacterium tuberculosis; experiment: Antitubercular activity against Mycobacterium tuberculosis H37Rv infected in BALB/c mouse assessed as ratio of lung CFU for compound to lung CFU for PA-824 at 100 mg/kg, po daily for 5 days a week for 3 weeks; type: functional
[3] = Metabolic stability in pooled CD1 mouse liver microsomes assessed as compound remaining after 1 hr by LC-MS-MS; type: ADME, Microsome; conditions: read-out: Stability
Summary of the method: (§1)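 Test compound at 1 μM with pooled CD-1 mouse or human liver microsomes (0.5 mg/mL protein) and NADPH-regenerating system (3.3 mM MgCl2, 3.3 mM G6P, 0.4 U/mL G6PD, 1.3 mM NADP+) in 75 mM phosphate, pH 7.4, 0.5% DMSO, 37 °C. Stopped at 0 and 60 min with MeCN containing metoprolol internal standard. LC-MS/MS (ESI, SRM), duplicates. % remaining = 100 × mean peak-area ratio at 60 min / at 0 min.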

[4] = Metabolic stability in pooled human liver microsomes assessed as compound remaining after 1 hr by LC-MS-MS; type: ADME, Microsome; conditions: read-out: Stability; summary of the method: as §1
Vero = experiment: Cytotoxicity against african green monkey Vero cells after 72 hrs by MTS assay; type: cell-based; conditions: Chlorocebus sabaeus
Summary of the method: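 VERO cells (CCL-81), 72 h exposure, tetrazolium dye read-out.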

[5] = tested on: Mycobacterium tuberculosis; experiment: Antitubercular activity against Mycobacterium tuberculosis H37Rv in anaerobic condition after 7 days by low oxygen recovery assay; type: functional; conditions: 168 h
[6] = tested on: Mycobacterium tuberculosis; experiment: Antitubercular activity against Mycobacterium tuberculosis H37Rv in aerobic condition after 7 days by microplate alamar blue assay; type: functional; conditions: 168 h
Summary of the method: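 M. tuberculosis H37Rv, replicating culture; 8-day microplate assay with Alamar blue added on day 7 to read growth. […] Mean of at least two independent determinations ± SD.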

SMILES: O=[N+]([O-])c1cn2c(n1)OC[C@@H](OCc1ccc(-c3ccc(OC(F)(F)F)cc3F)cc1)C2
- CFU [1]: 39
- fold change (FC) [2]: 46
- remaining at 1 h [3]: 89%
- remaining at 1 h [4]: 88%
- IC50 (Vero): > 125 µM
- MIC [5]: 0.72 µM (≈ 0.326 µg/mL)
- MIC [6]: 0.045 µM (≈ 0.0204 µg/mL)

SMILES: O=[N+]([O-])c1cn2c(n1)OC[C@@H](OCc1ccc(-c3ccccc3OCCCO)cc1)C2
- CFU [1]: 1100000
- fold change (FC) [2]: <0.01
- remaining at 1 h [3]: 21%
- remaining at 1 h [4]: 59%
- IC50 (Vero): > 125 µM
- MIC [5]: 2.7 µM (≈ 1.15 µg/mL)
- MIC [6]: 0.34 µM (≈ 0.145 µg/mL)

SMILES: O=[N+]([O-])c1cn2c(n1)OC[C@@H](OCc1ccc(-c3ccc(OC(F)F)cc3)cc1)C2
- CFU [1]: 1100
- fold change (FC) [2]: 8.5
- remaining at 1 h [3]: 77%
- remaining at 1 h [4]: 94%
- IC50 (Vero): > 125 µM
- MIC [5]: 0.77 µM (≈ 0.321 µg/mL)
- MIC [6]: 0.05 µM (≈ 0.0209 µg/mL)

SMILES: O=[N+]([O-])c1cn2c(n1)OC[C@@H](OCc1ccc(-c3ccc(CNc4ccccc4)cc3)cc1)C2
- CFU [1]: 500000
- fold change (FC) [2]: 0.03
- remaining at 1 h [3]: 52%
- remaining at 1 h [4]: 12%
- IC50 (Vero): > 125 µM
- MIC [5]: 0.63 µM (≈ 0.288 µg/mL)
- MIC [6]: 0.06 µM (≈ 0.0274 µg/mL)

SMILES: COc1c(F)cc(F)cc1-c1ccc(CO[C@@H]2COc3nc([N+](=O)[O-])cn3C2)cc1
- CFU [1]: 200000
- fold change (FC) [2]: 0.4
- remaining at 1 h [3]: 2%
- remaining at 1 h [4]: 72%
- IC50 (Vero): > 125 µM
- MIC [5]: 0.86 µM (≈ 0.359 µg/mL)
- MIC [6]: 0.04 µM (≈ 0.0167 µg/mL)

SMILES: COc1ccc(-c2ccc(CO[C@@H]3COc4nc([N+](=O)[O-])cn4C3)cc2)cc1F
- CFU [1]: 850000
- fold change (FC) [2]: 0.02
- remaining at 1 h [3]: 50%
- remaining at 1 h [4]: 80%
- IC50 (Vero): > 125 µM
- MIC [5]: 1.9 µM (≈ 0.759 µg/mL)
- MIC [6]: 0.04 µM (≈ 0.016 µg/mL)

SMILES: COc1cccc(F)c1-c1ccc(CO[C@@H]2COc3nc([N+](=O)[O-])cn3C2)cc1
- CFU [1]: 1100000
- fold change (FC) [2]: 0.07
- remaining at 1 h [3]: 0%
- remaining at 1 h [4]: 91%
- IC50 (Vero): > 125 µM
- MIC [5]: 0.81 µM (≈ 0.323 µg/mL)
- MIC [6]: 0.13 µM (≈ 0.0519 µg/mL)

SMILES: O=[N+]([O-])c1cn2c(n1)OC[C@@H](OCc1ccc(-c3ccc(Cl)c(OC(F)(F)F)c3)cc1)C2
- CFU [1]: 360
- fold change (FC) [2]: 9.7
- remaining at 1 h [3]: 92%
- remaining at 1 h [4]: 95%
- IC50 (Vero): > 125 µM
- MIC [5]: 0.95 µM (≈ 0.446 µg/mL)
- MIC [6]: 0.04 µM (≈ 0.0188 µg/mL)

SMILES: O=[N+]([O-])c1cn2c(n1)OC[C@@H](OCc1ccc(-c3ccc(OCCCN4CCOCC4)cc3)cc1)C2
- CFU [1]: 310000
- fold change (FC) [2]: 0.05
- remaining at 1 h [3]: 14%
- remaining at 1 h [4]: 11%
- IC50 (Vero): > 125 µM
- MIC [5]: 1 µM (≈ 0.495 µg/mL)
- MIC [6]: 0.097 µM (≈ 0.048 µg/mL)

SMILES: O=[N+]([O-])c1cn2c(n1)OC[C@@H](OCc1ccc(-c3cccc(OCc4ccccc4)c3)cc1)C2
- CFU [1]: 120000
- fold change (FC) [2]: 0.66
- remaining at 1 h [3]: 50%
- remaining at 1 h [4]: 64%
- IC50 (Vero): > 125 µM
- MIC [5]: 0.88 µM (≈ 0.403 µg/mL)
- MIC [6]: 0.12 µM (≈ 0.0549 µg/mL)
